The results in this text go back to ChEMBL document CHEMBL1132352, “5'-Phosphoramidates and 5'-diphosphates of 2'-O-allyl-beta-D-arabinofuranosyluracil, -cytosine, and -adenine: inhibition of ribonucleotide reductase” (J Med Chem, 1999).

Where only a bound is given, the exact number is not on record here.

What all share (type): functional, cell-based
Assay [1] concerns FM3A. Kind of assay: The compound was tested for cytostatic activity against mammary FM3A cells. The settings on record: Mus musculus. An outline of the steps:
(§1)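 Murine L1210 leukemia or FM3A mammary carcinoma cells went in at 5–7.5 × 10⁴ per well alongside test compound. Proliferation ran 48 h at 37 °C in a humidified CO₂-controlled atmosphere, followed by Coulter counter cell counts. IC50 is the concentration reducing viable cells by 50%.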

Assay [2] concerns L1210. The assay can be described thus: The compound was tested for cytostatic activity against murine leukemia L1210 cells. Conditions: Mus musculus. An outline of the steps:
as §1

Assay [3] concerns MOLT-4. The assay can be described thus: The compound was tested for cytostatic activity against human T4-lymphocyte molt(molt 4/C8). In short, it runs like this: (§2)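 Human T4-lymphocyte CEM or Molt cells were seeded at 5–7.5 × 10⁴ cells per well with test compound. They grew for 72 h at 37 °C in humidified, CO₂-controlled air and were then counted with a Coulter counter. IC50 is the compound concentration that cut viable cell number by 50%.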

The subject of assay [4] is CCRF-CEM. Kind of assay: The compound was tested for cytostatic activity against CEM cells. Conditions: Homo sapiens. In short, it runs like this: as §2
The subject of assay [5] is CCRF-CEM. Kind of assay: The compound was tested for cytostatic activity against human CEM cells. An outline of the steps:
as §2

Assay [6] has as its system FM3A. Kind of assay: The compound was tested for cytostatic activity against murine mammary FM3A cells. Conditions: Mus musculus. An outline of the steps:
as §1

In general, IC50 refers to the concentration that gives 50% inhibition. The low end stands for inhibition by little substance, the high end for a need for much substance. As for `C=CCO[C@H]1[C@H](O)[C@@H](COP(=O)(NC(C)C(=O)OCC)Oc2ccccc2)O[C@H]1n1ccc(N)nc1=O` (stereo not given in full), the IC50 in assay [1], in assay [2], in assay [3] and in assay [4] was greater than 200 µM throughout.
Take `C=CCO[C@H]1[C@H](O)[C@@H](CO)O[C@H]1n1cnc2c(N)ncnc21`: the IC50 in assay [1] turned out to be 316 µM; in assay [2], 181 µM; in assay [3], 285 µM; in assay [4] it was 79 µM.
As to `C=CCO[C@H]1[C@H](O)[C@@H](CO)O[C@H]1n1ccc(=O)[nH]c1=O`, the IC50 in assay [5], in assay [6], in assay [2] and in assay [3] was greater than 500 µM throughout.
On to `C=CCO[C@H]1[C@H](O)[C@@H](CO)O[C@H]1n1ccc(N)nc1=O`, for which the IC50 was 325 µM in assay [1], 38 µM in assay [2], greater than 500 µM in assay [3] and 61 µM in assay [4].
Consider `C=CCO[C@H]1[C@H](O)[C@@H](COP(=O)(NC(C)C(=O)OCC)Oc2ccccc2)O[C@H]1n1ccc(=O)[nH]c1=O` (stereo not given in full), for which the IC50 in assay [1], in assay [2], in assay [3] and in assay [4] was greater than 200 µM in each case.
